These results are taken from ChEMBL document CHEMBL1158555, “Structure-activity relationships of bioisosteric replacement of the carboxylic acid in novel androgen receptor pure antagonists” (Bioorg Med Chem, 2010).

As usually defined, the IC50 is the concentration that inhibits the measured activity by half. A low value points to greater potency in that assay. Broadly, the ED50 is the dose at which the effect has come halfway, by size or by number of responders.

Data set [1] deals with T1, Androgen receptor (Homo sapiens, UniProt P10275).
T1 sequence (P10275 whole entry): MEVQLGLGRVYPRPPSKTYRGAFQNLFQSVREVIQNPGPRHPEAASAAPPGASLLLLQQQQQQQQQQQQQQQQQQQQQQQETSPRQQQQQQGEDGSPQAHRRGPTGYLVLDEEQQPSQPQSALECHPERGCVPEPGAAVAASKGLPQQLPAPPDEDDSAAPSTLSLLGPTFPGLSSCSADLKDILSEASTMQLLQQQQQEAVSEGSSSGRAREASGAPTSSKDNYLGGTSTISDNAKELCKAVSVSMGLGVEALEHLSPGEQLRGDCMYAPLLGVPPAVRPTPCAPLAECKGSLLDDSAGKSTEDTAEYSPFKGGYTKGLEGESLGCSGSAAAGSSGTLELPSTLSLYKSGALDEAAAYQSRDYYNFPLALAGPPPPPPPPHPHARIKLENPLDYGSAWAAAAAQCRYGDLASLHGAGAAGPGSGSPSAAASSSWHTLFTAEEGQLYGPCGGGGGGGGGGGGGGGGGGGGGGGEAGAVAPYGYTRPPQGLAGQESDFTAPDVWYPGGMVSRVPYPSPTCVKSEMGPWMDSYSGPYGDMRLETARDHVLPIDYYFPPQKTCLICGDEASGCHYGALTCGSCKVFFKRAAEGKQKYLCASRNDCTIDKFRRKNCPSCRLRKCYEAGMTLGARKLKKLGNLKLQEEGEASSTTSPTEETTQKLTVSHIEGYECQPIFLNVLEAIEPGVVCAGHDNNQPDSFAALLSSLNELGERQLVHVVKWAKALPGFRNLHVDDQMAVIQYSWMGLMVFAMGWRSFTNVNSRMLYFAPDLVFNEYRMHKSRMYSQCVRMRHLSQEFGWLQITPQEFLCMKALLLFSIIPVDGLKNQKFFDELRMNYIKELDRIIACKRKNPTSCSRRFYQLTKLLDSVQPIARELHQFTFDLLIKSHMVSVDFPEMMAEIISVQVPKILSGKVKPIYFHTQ
In words: Displacement of [3H]mibolerone from human AR expressed in CHO-K1 cells after 2 hrs by scintillation counting. The format is cell-based.

Data set [2] concerns the target T2, Androgen receptor (Homo sapiens) (UniProt P10275).
T2 sequence (whole entry): T1 sequence (P10275 whole entry)
The conditions noted are these: HeLa.

The target of data set [3] is T2, Androgen receptor (Homo sapiens). The following applies: HeLa. The source holds these as a separate data set.
The target is the same in data set [4]. In words: Agonist activity at AR in human LNCAP cells assessed as effect on cell proliferation after 6 days. It counts as functional, cell-based. In short, it runs like this: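 LNCaP cells were pre-starved and plated in phenol red-free RPMI 1640 with 5% DCC-FBS. After overnight attachment, test compound was added without R1881 for 6 days. Proliferation was read by MTS (CellTiter 96 AQueous One). Agonism was scored +/− from the growth dose-response curve.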

Data set [5] is described as follows: Metabolic stability in human liver microsomes assessed as compound remaining at […] after 15 mins by LC-MS/MS analysis. It counts as ADME, Microsome. The following applies: read-out: Stability. Background: Liver microsomes are vesicles of endoplasmic reticulum, rich in cytochrome P450 enzymes.
Data set [6] relates to LNCaP. The experiment in a line: Antitumor activity against human LNCAP cells xenografted in po dosed SCID mouse assessed as inhibition of tumor growth administered once daily in seven cycles of 5 days on and 2 days off schedule. It counts as functional, organism-based. In short, it runs like this:
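LNCaP cells (2×10^6) were injected subcutaneously into 6-week-old male SCID mice. At tumour size 90–400 mm³, mice were randomised and dosed orally in 5% gum arabic at 10 mL/kg body weight. Dosing ran as seven cycles of 5 days on, 2 days off, with n = 6 per group.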
(In xenograft studies the graft and the host belong to different species.)

For data set [7], the species on record is Mus musculus. The experiment in a line: Antiandrogenic activity in castrated mouse assessed as reduction in testosterone-induced wet weight gain of seminal vesicle. It counts as functional.

Calls of active or inactive are those of the source. The calls are words filed in the database; no cut-off is given here.

In the case of `CC1(C)C(=O)N(c2ccc(C#N)c(C(F)(F)F)c2)C(=S)N1CCCCS(N)(=O)=O`, the IC50 in data set [1] was > 1000 nM. The EC5 in data set [2] and in data set [3] was > 10 µM throughout. Moreover, the result in data set [4] was inactive.

Turning to `Cc1cc(N2C(=O)C(C)(C)N(CCCS(N)(=O)=O)C2=S)ccc1C#N`, the IC50 in data set [1] was > 1000 nM. In addition, the remaining in data set [5] amounted to 94%. In data set [3], the EC5 is > 10 µM. Also, the result in data set [4] was inactive.

With `COc1cc(N2C(=O)C(C)(C)N(CCCS(N)(=O)=O)C2=S)ccc1C#N`, the IC50 in data set [1] is 1900 nM. Further, in data set [5], the remaining stood at 100%. Also, the EC5 in data set [3] is > 10 µM. In addition, the outcome in data set [4] was Active.

`CC1(C)C(=O)N(c2ccc(C#N)c(C(F)(F)F)c2)C(=S)N1CCS(N)(=O)=O`: the IC50 in data set [1] is 770 nM. For the same molecule, the EC5 in data set [2] was > 10 µM; in data set [3] it was 7.2 µM. Also, the result in data set [4] was inactive.

On to `CC1(C)C(=O)N(c2ccc(C#N)c(C(F)(F)F)c2)C(=S)N1CCCc1nnn[nH]1`, for which the IC50 in data set [1] is > 1000 nM. Further, in data set [2], the EC5 is > 10 µM. In addition, the result in data set [4] was inactive.

The molecule `CN1C(=S)N(c2ccc(C#N)c(C(F)(F)F)c2)C(=O)C1(C)C` had a concentration for half-maximal inhibition (IC50) in data set [1] of 15 nM. Further, the EC5 was < 0.001 µM in data set [2] and 8e-05 µM in data set [3]. In addition, the result in data set [4] was Active.

As for `CC1(C)C(=O)N(c2ccc(C#N)c(Cl)c2)C(=S)N1CCCS(N)(=O)=O`, in data set [6], the inhibition entry was “Dose-dependent effect”. In data set [7], the 50% effective dose (ED50) was 10 mg/kg. In data set [1], this molecule gave an IC50 of 440 nM. Moreover, the remaining in data set [5] amounted to 100%. For the same molecule, in data set [4], the result was inactive.

Turning to `Cc1cc(C#N)c(C(F)(F)F)cc1N1C(=O)C(C)(C)N(CCCS(N)(=O)=O)C1=S`, in data set [1], the IC50 is > 5000 nM. The remaining in data set [5] worked out at 91%. For the same molecule, in data set [3], the EC5 was > 10 µM.

On to `CC1(C)C(=O)N(c2ccc(C#N)cc2)C(=S)N1CCCS(N)(=O)=O`, for which the IC50 in data set [1] is > 5000 nM. Also, the remaining in data set [5] is 92%. Further, in data set [3], the EC5 was > 10 µM.

As for `CC1(C)C(=O)N(c2ccc(C#N)c(C(F)(F)F)c2)C(=S)N1CCCS(N)(=O)=O`, the IC50 in data set [1] amounted to 400 nM. Further, the EC5 in data set [2] and in data set [3] was > 10 µM in each case. The remaining in data set [5] came out at 95%. Further, the outcome in data set [4] was inactive.

As for `CC1(C)C(=O)N(c2ccc(C#N)c(C(F)(F)F)c2)C(=S)N1CCCC(N)=O`, in data set [1], the half-inhibitory concentration (IC50) is 480 nM. The results for the EC5 in data set [2] and in data set [3] were 3.6 µM and > 10 µM, respectively. Moreover, in data set [4], the result was inactive.

Consider `CC1(C)C(=O)N(c2ccc(C#N)c(C(F)(F)F)c2)C(=S)N1CCCNS(N)(=O)=O`, for which the IC50 in data set [1] is > 1000 nM. Further, the EC5 in data set [2] and in data set [3] was > 10 µM in each case. Moreover, the result in data set [4] was inactive.

In data set [1], `CC1(C)C(=O)N(c2ccc(C#N)c(C(F)(F)F)c2)C(=S)N1CCCC(=O)O` returned an IC50 of 3900 nM. The EC5 in data set [2] and in data set [3] was > 10 µM in each case. In addition, the remaining in data set [5] is 97%. Further, the result in data set [4] was inactive.

As for `CNS(=O)(=O)CCCN1C(=S)N(c2ccc(C#N)c(C(F)(F)F)c2)C(=O)C1(C)C`, the half-inhibitory concentration (IC50) in data set [1] was found to be 170 nM. Further, the EC5 in data set [2] was > 10 µM; in data set [3], 1.4 µM. Further, the outcome in data set [4] was inactive.

`Cc1c(N2C(=O)C(C)(C)N(CCCS(N)(=O)=O)C2=S)ccc(C#N)c1C(F)(F)F` had a half-inhibitory concentration (IC50) in data set [1] of 260 nM. Also, the remaining in data set [5] came to 89%. Besides, the EC5 in data set [3] worked out at 2 µM. Moreover, the result in data set [4] was Active.

For `CN(C)S(=O)(=O)CCCN1C(=S)N(c2ccc(C#N)c(C(F)(F)F)c2)C(=O)C1(C)C`, the IC50 in data set [1] was 80 nM. This molecule showed an EC5 in data set [2] of 0.11 µM. Besides, the result in data set [4] was Active.

On to `CC1(C)C(=O)N(c2ccc(C#N)c(C(F)(F)F)c2)C(=S)N1CCCS(=O)(=O)O`, for which, in data set [1], the IC50 is > 1000 nM. Also, the EC5 in data set [2] was > 10 µM. Moreover, the result in data set [4] was Active.

`CC1(C)C(=O)N(c2ccc(C#N)c(C(F)(F)F)c2)C(=S)N1CCCNC(N)=O`: the 50% inhibitory concentration (IC50) in data set [1] is 800 nM. The EC5 is 0.65 µM in data set [2] and 0.35 µM in data set [3]. The result in data set [4] was inactive.
